Only some compounds are listed: those with a hit (about 1.6% of all), similar ones and a draw of the others.
Mdm2 ligase inh: MDM2-luciferase reporter signal enhancers, primary screen, MDM2 E3 ligase inhibitor project, cell-based, luminescence, 1536-well; E3 ubiquitin-protein ligase Mdm2 (Homo sapiens), Q00987; AID 1230, 2008; signal enhancement, % at 5 µM; cell-based MDM2 ubiquitination luciferase reporter, 2 h; 0 = plate control, 100 = twice control, blank-subtracted; 210,000 compounds, 0.11% hits;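 active = signal enhancement of 30% or more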;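 also: luminescence tracks abundance of the self-degrading MDM2-luciferase fusion protein; higher signal means inhibition of MDM2 E3 ligase activity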
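Test system: mammalian cells stably expressing self-ubiquitinating, self-degrading MDM2 E3–luciferase fusion; Amount: 2000 cells in each well; Medium: DMEM; Schedule: 4 h settle plus 2 h compound, 37 °C; Technique: SteadyLite luciferase luminescence after 15 min room-temperature reagent incubation; Benchmarks: plate control and blank wells.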
L929 necroptosis: inhibitors of zVAD-triggered necroptosis, primary screen, L929 cells. L929 zVAD necroptosis rescue, ATP luminescence, 24 h; with zVAD 60 µM. viability rescue, % at 10 µM. 220,000 compounds, 0.38% hits;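 active = activation, scaled between plate controls, above about 75%, limit read from the data; inactive = activation under that limit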;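 also: 0% = zVAD with DMSO and 100% = DMSO alone without zVAD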
TNF necrop inh: inhibitors of TNF-alpha triggered necroptosis, primary screen, cell-based, Jurkat FADD-/-, single concentration; 220,000 compounds, 0.068% hits; activation (protection from cell death), % at 10 µM; Jurkat FADD-/- TNF necroptosis rescue, ATP luminescence, 24 h; 0 = TNF only, 100 = no-TNF cells;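 active = activation, meaning protection from cell death, of at least 50% relative to plate controls; inactive = activation below 50%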;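 also: necroptosis triggered by 40 ng/mL TNF-alpha added together with compound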
Wee1 degr inh: Wee1 degradation inhibitors, primary screen, cell-based, HeLa, Wee1K328M-luciferase, luminescence. 220,000 compounds, 1.2% hits. AID 1321, 2008. reporter increase, % at 5 µM. Wee1-like protein kinase (Homo sapiens), P30291. HeLa Luc-Wee1K328M stability; 100% = proteasome inhibitor MG132 effect;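 active = activation above the mean of all tested compounds plus 3 SD, set per screening run, cut at about 8.8% in these data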;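 also: cells exposed to compound for 20 h before luminescence read; 0% = DMSO alone and 100% = MG132 at 30 µM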
Target sequence (P30291 whole entry K328M): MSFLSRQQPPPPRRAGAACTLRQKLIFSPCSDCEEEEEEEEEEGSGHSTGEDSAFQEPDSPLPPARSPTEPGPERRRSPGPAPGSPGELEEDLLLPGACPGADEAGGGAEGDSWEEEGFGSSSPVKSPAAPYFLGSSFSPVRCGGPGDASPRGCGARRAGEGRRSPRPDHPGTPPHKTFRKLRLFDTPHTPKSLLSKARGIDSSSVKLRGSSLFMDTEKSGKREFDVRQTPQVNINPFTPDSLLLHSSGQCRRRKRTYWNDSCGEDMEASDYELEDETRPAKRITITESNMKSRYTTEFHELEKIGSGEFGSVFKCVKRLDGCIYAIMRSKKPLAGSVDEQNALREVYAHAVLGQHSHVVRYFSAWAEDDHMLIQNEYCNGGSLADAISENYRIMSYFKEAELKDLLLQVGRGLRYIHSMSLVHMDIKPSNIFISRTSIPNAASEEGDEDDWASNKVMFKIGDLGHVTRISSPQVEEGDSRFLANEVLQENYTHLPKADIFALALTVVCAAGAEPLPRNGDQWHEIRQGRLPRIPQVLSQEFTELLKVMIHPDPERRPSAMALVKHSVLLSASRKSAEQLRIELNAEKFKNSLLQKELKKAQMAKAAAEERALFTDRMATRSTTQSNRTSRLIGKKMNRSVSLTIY
Pf gametocyte: late stage P. falciparum gametocyte viability inhibitors, primary screen, ATP luminescence, HTS | P. falciparum stage V gametocytes, 24 h | inhibition, % at 10.9 µM | 150,000 compounds, 0.065% hits | AID 743093, 2013;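 active = inhibition above the mean plus 3 SD of compounds within the control limits, set per campaign, cut at about 38% in these data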;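 also: 0% = DMSO wells and 100% = medium only without gametocytes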
zVAD necrop conf: inhibitors of zVAD-triggered necroptosis in L929, confirmation, L929 cells, duplicate runs. shares compounds with L929 necroptosis. L929 zVAD-induced necroptosis rescue, ATP luminescence, 24 h. activation (protection from necroptosis), % at 10 µM. 760 compounds, 16% hits. AID 463117, 2010;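 active = mean protection from necroptosis of at least 50% over duplicate tests; inactive = mean protection below 50%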;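 also: 0% = cells with zVAD alone and 100% = vehicle cells without zVAD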
* hit, by the source's call; . = no result shown.

SMILES | Mdm2 ligase inh | L929 necroptosis | TNF necrop inh | Wee1 degr inh | Pf gametocyte | zVAD necrop conf
Cc1cc(F)c(F)c(C(=O)NC2CC2)c1Cl | -5.0 | 0.1 | -2.0 | 1.2 | . | .
Cc1sc(NC(=O)Nc2ccccc2)c(C(N)=O)c1C | -6.1 | 76.6* | 0.6 | 5.1 | -3.1 | 0.9
Cc1ccc(C(=O)Nc2cccc(C(F)(F)F)c2)cc1Nc1cnccn1 | 13.5 | 81.9* | -0.1 | . | . | 70.3*
Cc1cc(C(=O)N/N=C/c2ccc[nH]2)n[nH]1 | -24.9 | 89.1* | 16.0 | 1.9 | 5.2 | 27.1
CC(=O)N(C)c1ccc(NC(=O)Nc2ccc(C)c(C)c2)cc1 | -10.6 | 76.8* | -1.7 | 6.3 | -13.9 | 39.4
CN(C)C=Nc1ncc2c3ccccc3n(CCN(C)C)c2c1C#N | -13.0 | 90.8* | 1.0 | -3.1 | . | 38.7
O=C(CSc1ccccn1)Nc1nc2ccccc2s1 | 3.8 | 0.9 | 8.9 | 1.2 | -1.2 | .
Cc1ccc(C(=O)Nc2cccc(C(F)(F)F)c2)cc1NC(=O)c1nccn1C | 4.1 | 81.8* | 3.9 | . | -20.3 | 10.2
CCN(CC)CCn1c2ccccc2c2cnc(N)c(C#N)c21 | -28.9 | 75.2* | -10.2 | 0.3 | . | 70.0*
CCN(CC)CCn1c(O)c(N=O)c2ccccc21 | -12.7 | 0.0 | -0.2 | 0.0 | . | .
O=C(CSc1nc(O)cc(=O)[nH]1)Nc1ccc2c(c1)CCC2 | -12.5 | 0.9 | 0.6 | 6.7 | 4.0 | .
Cc1cc(C(=O)N/N=C/c2ccc(-c3ccccc3Cl)o2)n[nH]1 | -11.7 | 83.5* | 29.8 | 3.0 | -5.3 | 38.3
N#CCOc1ccc2oc(-c3ccco3)cc(=O)c2c1 | -9.8 | 76.2* | -1.6 | -1.7 | . | 0.7
CC(C)C(=O)OC/C(O)=C(\C#N)c1nc2ccccc2[nH]1 | -15.0 | 43.3 | 4.5 | 6.5 | 5.5 | .
N#CC(C(=O)c1ccco1)c1ccccn1 (centres undefined) | -14.0 | 80.7* | 20.4 | 1.6 | . | 56.1*
N#C/C(=C(\O)c1ccco1)c1ccccn1 | -7.7 | 104.7* | 29.3 | 3.0 | 9.8 | 56.8*
Cc1ccc2nc(-c3ccc(NC(=O)CSc4nccc(=O)[nH]4)cc3)sc2c1 | -19.0 | -0.1 | 0.3 | 3.1 | 15.7 | .
O=C(O)CSc1nc2ccccc2c(=O)[nH]1 | -22.9 | 0.7 | 1.4 | 1.1 | . | .
Cc1ccc(C(=O)Nc2cccc(C(F)(F)F)c2)cc1Nc1ncnc2nc[nH]c12 | 4.2 | 82.3* | -4.0 | . | . | 71.6*
CN1/C(=C/C2CC(=O)N(c3cccc4ccccc34)C2=O)C(C)(C)c2ccccc21 (centres undefined) | 7.2 | 0.5 | 0.6 | 3.3 | . | .
COc1cc(-c2nc(C(F)(F)F)c(OC)o2)cc(OC)c1OC | -7.2 | 0.1 | 0.9 | -2.9 | . | .
COC(=O)/C(C#N)=C/c1c[nH]c2ccccc12 | -18.7 | 52.5 | 2.6 | 3.9 | -25.3 | .
CC(C)(C)c1csc(NC(=O)c2ccc(Cl)s2)n1 | -7.1 | 0.4 | -1.4 | 8.5 | 7.5 | .
Cc1cccc(NC(=O)COC(=O)c2ccccc2-c2nc3ccccc3s2)c1C | -4.3 | 1.4 | -0.8 | -1.7 | 8.3 | .
Cc1cnc(NC(=O)c2ccc(OCC3CCCO3)cc2)s1 (centres undefined) | -62.3 | 75.2* | 38.2 | -3.6 | -1.2 | 74.9*
CCCCN(C)CCCNC(=O)/C=C1\Sc2ccccc2NC1=O | 24.7 | 75.3* | 4.9 | 0.8 | 7.5 | 23.5
CC(C)n1c(S(=O)(=O)O)nc2ccccc21 | -2.6 | 0.6 | 0.1 | 7.0 | . | .
Cc1cc(C)c2c(N)c(C(=O)N/N=C/c3cccnc3)sc2n1 | 0.2 | 78.9* | -10.3 | 9.5* | -6.7 | 36.0
O=C(CCl)Nc1c[nH]c(=O)[nH]c1=O | -8.6 | 80.6* | 44.5 | 0.0 | 5.0 | 12.3
Cc1cc(C(=O)N/N=C/c2cccnc2)n[nH]1 | 5.5 | 83.6* | 39.4 | 4.4 | -7.6 | 5.7
